Assay [1] concerns Rattus norvegicus. Put plainly: Endosteal mineralizing surface Histomorphometrically after a dose of 30 ug/kg in tibial diaphysis. The class given is functional. The procedure, abridged:
(§1)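 Six-month-old rats, bilaterally ovariectomized, 6-8 per group, on natural chow. After 60 days they received once-daily subcutaneous dosing for 60 days at 0.01–3.0 mg/kg. Vehicle was acetate-buffered saline with methylcellulose and polyoxyethylenesorbitan monooleate. Labels were xylenol orange 90 mg/kg before treatment and calcein 10 mg/kg 14 and 4 days before sacrifice. Tibial histomorphometry was read under fluorescent light, with ANOVA/LSD versus vehicle.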

Assay [2] relates to Rattus norvegicus. Put plainly: Trabecular no (mm)measured Histomorphometrically after a dose of 1000 ug/kg in proximal tibial metaphysis. The class given is functional, Trabecula. In a few lines:
(§2)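 Six-month-old rats were ovariectomized, and 60 days later daily subcutaneous dosing began for 60 days, with vehicle of acetate-buffered saline, methylcellulose and polysorbate. Xylenol orange (90 mg/kg) labelled bone pre-treatment and calcein (10 mg/kg) 14 and 4 days pre-sacrifice. Histomorphometry covered the proximal tibial metaphysis 1-4 mm distal to the growth plate-metaphyseal junction. Groups were 6-8 rats, compared by ANOVA/LSD vs vehicle.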

Assay [3] has as its system Rattus norvegicus. Kind of assay: Endosteal eroded surface(%) measured Histomorphometrically after a dose of 30 ug/kg in tibial diaphysis. In kind it is functional. In a few lines:
(§3)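 Tibial histomorphometry in 6-month-old rats, OVX 60 days before treatment, then daily injection for 60 days. Vehicle was acetate-buffered saline with methylcellulose and polyoxyethylenesorbitan monooleate. Rats received xylenol orange 90 mg/kg before treatment and calcein 10 mg/kg at 14 and 4 days pre-sacrifice. Rats were killed by cardiac puncture under ketamine/xylazine. Groups were compared with vehicle by ANOVA plus LSD test.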

Assay [4] deals with Rattus norvegicus. Put plainly: Derived trabecular thickness (um) measured using micro Computed Tomography(CT) after a dose of 30 ug/kg in Vertebral Bone. In kind it is functional, Trabecula. The procedure, abridged:
(§4)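 Micro-CT of the fifth lumbar vertebra, measuring cancellous bone volume and architecture. Rats were 6 months old, OVX 60 days before treatment, then dosed daily for 60 days. Test-agent doses were 10–3000 µg/kg, given as a once-daily subcutaneous injection; 6 mg/kg/day was given to the positive-control group. Groups were compared with vehicle by ANOVA plus LSD test.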

Assay [5] relates to Rattus norvegicus. Put plainly: Endosteal eroded surface(%) measured Histomorphometrically after a dose of 3000 ug/kg in tibial diaphysis. The class given is functional. In a few lines:
as §3

The subject of assay [6] is Rattus norvegicus. Kind of assay: Mineral apposition rate ([…])bone measured Histomorphometrically after a dose of 100 ug/kg in tibial diaphysis. The class given is functional. The procedure, abridged:
as §1

The subject of assay [7] is Rattus norvegicus. Put plainly: Trabecular thickness […] measured Histomorphometrically after a dose of 300 ug/kg in proximal tibial metaphysis. The class given is functional, Trabecula. The procedure, abridged: as §2
Assay [8] concerns Rattus norvegicus. Kind of assay: Marrow area (mm) measured Histomorphometrically after a dose of 100 ug/kg in tibial diaphysis. The class given is functional. The procedure, abridged:
as §1

Assay [9] concerns Rattus norvegicus. Put plainly: Bone Volume /Tissue Volume (%)measured Histomorphometrically after a dose of 10 ug/kg in proximal tibial metaphysis. The note with it: at 10 µg/kg. In kind it is functional.
The subject of assay [10] is Rattus norvegicus. Kind of assay: Periosteal mineral apposition rate ([…]) measured Histomorphometrically after a dose of 100 ug/kg in tibial diaphysis. The class given is functional. The procedure, abridged: as §1
The test system of assay [11] is Rattus norvegicus. Kind of assay: Endosteal eroded surface(%) measured Histomorphometrically after a dose of 1000 ug/kg in tibial diaphysis. The class given is functional. In a few lines: as §3
For assay [12], the system named is Rattus norvegicus. Kind of assay: Bone Volume /Tissue Volume (%)measured Histomorphometrically after a dose of 1000 ug/kg in proximal tibial metaphysis. In kind it is functional. The note with it: at 1000 µg/kg.
Assay [13] has as its system Rattus norvegicus. Put plainly: Tissue area (mm) measured Histomorphometrically after a dose of 10 ug/kg in tibial diaphysis. The class given is functional. The procedure, abridged:
(§5)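 Rats on natural chow (1.46% Ca) were bilaterally ovariectomized at 6 months and left untreated for 60 days. They then received once-daily subcutaneous doses for 60 days, with vehicle of acetate-buffered saline, methylcellulose and polysorbate. Xylenol orange (90 mg/kg) was given before treatment and calcein (10 mg/kg) 14 and 4 days before sacrifice. Tibiae were analysed by fluorescent histomorphometry, 6-8 rats/group, ANOVA/LSD vs vehicle.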

The test system of assay [14] is Rattus norvegicus. Put plainly: Mineralizing surface/bone surface(%) measured Histomorphometrically after a dose of 1000 ug/kg in proximal tibial metaphysis. The class given is functional. In a few lines:
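Ovariectomized six-month-old rats, 6-8 per group, were dosed subcutaneously once daily at 0.01–3.0 mg/kg for 60 days, starting 60 days after surgery. Vehicle was acetate-buffered saline, methylcellulose and polyoxyethylenesorbitan monooleate. Labels were xylenol orange 90 mg/kg pretreatment and calcein 10 mg/kg at 14 and 4 days before necropsy. Histomorphometry covered the proximal tibial metaphysis, 1–4 mm distal to the growth plate–metaphyseal junction. ANOVA/LSD versus vehicle.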

Assay [15] concerns Rattus norvegicus. Kind of assay: Bone formation rate/bone volume (%/year) bone measured histomorphometrically after a dose of 3000 ug/kg in proximal tibial metaphysis. In kind it is functional. The following applies: at 3000 µg/kg.
For assay [16], the system named is Rattus norvegicus. Kind of assay: Periosteal mineral apposition rate ([…]) measured Histomorphometrically after a dose of 1000 ug/kg in tibial diaphysis. In kind it is functional. In a few lines: as §1
The next assay deals with T1, Thromboxane A2 receptor (Homo sapiens, UniProt P21731).
T1 sequence (P21731 whole entry): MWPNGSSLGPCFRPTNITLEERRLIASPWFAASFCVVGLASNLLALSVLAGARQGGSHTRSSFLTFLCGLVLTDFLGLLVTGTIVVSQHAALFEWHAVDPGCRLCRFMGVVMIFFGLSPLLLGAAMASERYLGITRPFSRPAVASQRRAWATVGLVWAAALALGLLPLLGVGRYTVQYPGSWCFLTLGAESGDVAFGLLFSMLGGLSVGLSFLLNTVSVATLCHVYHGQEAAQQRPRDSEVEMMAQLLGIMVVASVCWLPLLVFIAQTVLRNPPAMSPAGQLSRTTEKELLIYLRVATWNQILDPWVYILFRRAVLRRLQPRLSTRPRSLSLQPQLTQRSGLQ
Kind of assay: In vitro binding at TP human prostaglandin receptor using [3H]SQ-29,548 as radioligand. In a few lines:
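Receptors stably expressed in CHO cells, collected 4-5 days after seeding. Membranes made by lysis (Tris, EDTA, protease inhibitors) and 100000g pellet, then resuspended at 1 mg protein/mL in TME. Radioligands at 5 nM: [3H]PGE2 for EP2/EP3/EP4, [3H]Iloprost for IP, [3H]SQ-29548 for TP. Competition binding with filtration and counting.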

Assay [17] has as its system Rattus norvegicus. Put plainly: Derived trabecular thickness (um) measured using micro Computed Tomography(CT) after a dose of 1000 ug/kg in Vertebral Bone. The class given is functional, Trabecula. The procedure, abridged:
as §4

The test system of assay [18] is Rattus norvegicus. Put plainly: Periosteal mineralizing surface (%) measured Histomorphometrically after a dose of 10 ug/kg in tibial diaphysis. The class given is functional. The procedure, abridged: as §5
The subject of assay [19] is Rattus norvegicus. Kind of assay: Bone Volume /Tissue Volume (%)measured using micro Computed Tomography(CT) after a dose of 10 ug/kg in Vertebral Bone. In kind it is functional. The following applies: at 10 µg/kg.
In assay [20] the test system is Rattus norvegicus. Put plainly: Bone Volume /Tissue Volume (%)measured Histomorphometrically after a dose of 300 ug/kg in proximal tibial metaphysis. In kind it is functional. The note with it: at 300 µg/kg.
Assay [21] concerns Rattus norvegicus. Put plainly: Periosteal mineralizing surface (%) measured Histomorphometrically after a dose of 100 ug/kg in tibial diaphysis. In kind it is functional. In a few lines:
as §5

Assay [22] has as its system Rattus norvegicus. Kind of assay: connectivity density (mm-3) using micro Computed Tomography(CT) after a does of 10 ug/kg in Vertebral Bone. The class given is functional. The procedure, abridged:
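Rats were ovariectomized at 6 months of age and, after 60 days, dosed subcutaneously once daily for 60 days, with vehicle of acetate-buffered saline, methylcellulose and polysorbate. At necropsy the fifth lumbar vertebra was scanned by micro-CT to obtain cancellous architecture. Groups were 6-8 rats; results were compared to vehicle by ANOVA with least significant difference test.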

In assay [23] the test system is Rattus norvegicus. Kind of assay: Endosteal mineralizing surface Histomorphometrically after a dose of 3000 ug/kg in tibial diaphysis. The class given is functional. In a few lines:
as §1

Molecules are shown by their SMILES.

Regarding `CP(=O)(O)CCC/C=C\C[C@@H]1[C@@H](/C=C/[C@@H](O)COc2ccccc2)[C@H](O)C[C@@H]1O`, the Endosteal mineralizing surface with Rattus norvegicus [1] is recorded as 28.72%; in the assay on Rattus norvegicus [23], 29.4%. Moreover, the Trabecular no. in the assay on Rattus norvegicus [2] is 1.64 1/mm. The Endosteal eroded surface in the assay on Rattus norvegicus [3] is on record as 2.01%; in the assay on Rattus norvegicus [5], 2.2%; in the assay with Rattus norvegicus [11], 2.74%. Moreover, the Derived trabecular thickness was determined as 77.8 µm in the assay with Rattus norvegicus [4] and 80.6 µm in the assay on Rattus norvegicus [17]. Also, the Mineral apposition rate with Rattus norvegicus [6] was found to be 0.42 µm/day. The compound further yielded a Trabecular thickness in the assay with Rattus norvegicus [7] of 44 µm. In addition, the Marrow area in the assay on Rattus norvegicus [8] is 0.82 mm². Moreover, the Activity is 2.23% in the assay with Rattus norvegicus [9]; 9.43% with Rattus norvegicus [12]; 22.04% with Rattus norvegicus [14]; 247.55% in the assay on Rattus norvegicus [15]; 31.04% in the assay with Rattus norvegicus [19]; 5.72% in the assay with Rattus norvegicus [20]. Also, the results for the Periosteal mineral apposition rate in the assay on Rattus norvegicus [10] and in the assay on Rattus norvegicus [16] were 0.38 µm day-1 and 0 µm/day, respectively. Also, the Tissue area in the assay with Rattus norvegicus [13] came out at 5.09 mm. On Thromboxane A2 receptor, the half-maximal inhibitory concentration (IC50) (commonly the midpoint of a concentration-inhibition curve) is > 10 µM. Further, the Periosteal mineralizing surface in the assay with Rattus norvegicus [18] stood at 25.86%; with Rattus norvegicus [21], 15.21%. The compound further yielded a Connectivity density in the assay on Rattus norvegicus [22] of 60.28 mm**-3.

Source of the values: ChEMBL document CHEMBL1134785, “Synthesis and biological evaluation of prostaglandin-F alkylphosphinic acid derivatives as bone anabolic agents for the treatment of osteoporosis” (J Med Chem, 2001).
